From ChEMBL document CHEMBL1155365, “2-Amino-9-aryl-3-cyano-4-methyl-7-oxo-6,7,8,9-tetrahydropyrido[2',3':4,5]thieno[2,3-b]pyridine derivatives as selective progesterone receptor agonists” (Bioorg Med Chem Lett, 2009)

Legend:
[1] = target: T1, Progesterone receptor (Homo sapiens, UniProt P06401); assay: Displacement of fluormone PL RED from progesterone receptor after 2 hrs
T1 sequence (P06401 whole entry): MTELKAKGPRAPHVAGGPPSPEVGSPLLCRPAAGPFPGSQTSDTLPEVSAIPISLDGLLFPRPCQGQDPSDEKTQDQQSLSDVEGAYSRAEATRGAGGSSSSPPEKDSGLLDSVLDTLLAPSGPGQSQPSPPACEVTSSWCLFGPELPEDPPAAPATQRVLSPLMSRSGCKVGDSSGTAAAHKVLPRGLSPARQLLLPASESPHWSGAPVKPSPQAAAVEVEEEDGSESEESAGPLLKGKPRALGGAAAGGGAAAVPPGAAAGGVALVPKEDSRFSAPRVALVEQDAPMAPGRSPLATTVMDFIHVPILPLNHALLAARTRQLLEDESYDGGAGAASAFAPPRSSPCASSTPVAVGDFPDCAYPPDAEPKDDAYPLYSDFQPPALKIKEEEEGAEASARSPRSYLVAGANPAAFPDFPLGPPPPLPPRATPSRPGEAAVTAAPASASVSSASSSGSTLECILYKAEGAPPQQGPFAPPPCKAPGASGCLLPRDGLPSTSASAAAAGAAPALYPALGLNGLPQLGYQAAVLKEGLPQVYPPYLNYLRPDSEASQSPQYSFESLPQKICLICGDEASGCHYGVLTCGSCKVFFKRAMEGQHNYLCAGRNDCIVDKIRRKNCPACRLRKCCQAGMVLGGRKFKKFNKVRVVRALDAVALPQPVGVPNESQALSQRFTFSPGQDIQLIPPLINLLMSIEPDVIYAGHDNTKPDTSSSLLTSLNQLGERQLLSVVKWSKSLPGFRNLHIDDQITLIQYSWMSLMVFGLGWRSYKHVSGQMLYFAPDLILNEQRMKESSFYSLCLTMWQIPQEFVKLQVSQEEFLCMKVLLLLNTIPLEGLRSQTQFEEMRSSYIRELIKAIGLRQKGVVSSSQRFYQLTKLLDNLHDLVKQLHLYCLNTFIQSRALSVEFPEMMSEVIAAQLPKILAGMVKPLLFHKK
Method in brief: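 Fluorescence polarization competition: 40 nM PR ligand-binding domain, 2 nM Fluormone PL Red, 1 mM DTT in PR Red buffer with 2 mM CHAPS, added to compound; brief spin, light-protected, ~2 h at room temperature; read at 530 nm excitation/580 nm emission. Values are means of ≥2 determinations.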

[2] = target: T1, Progesterone receptor; assay: Agonist activity at progesterone receptor B expressed in CV-1 cells by MMTV luciferase reporter gene assay; assay type: functional, cell-based
[3] = target: T2, Progesterone receptor (Homo sapiens) (UniProt P06401); assay: Agonist activity at progesterone receptor in human T47D cell after 24 hrs by alkaline phosphatase assay relative to progesterone
T2 sequence (whole entry): T1 sequence (P06401 whole entry)

[4] = target: T3, Androgen receptor (Homo sapiens, UniProt P10275); assay: Binding affinity to androgen receptor
T3 sequence (P10275 whole entry): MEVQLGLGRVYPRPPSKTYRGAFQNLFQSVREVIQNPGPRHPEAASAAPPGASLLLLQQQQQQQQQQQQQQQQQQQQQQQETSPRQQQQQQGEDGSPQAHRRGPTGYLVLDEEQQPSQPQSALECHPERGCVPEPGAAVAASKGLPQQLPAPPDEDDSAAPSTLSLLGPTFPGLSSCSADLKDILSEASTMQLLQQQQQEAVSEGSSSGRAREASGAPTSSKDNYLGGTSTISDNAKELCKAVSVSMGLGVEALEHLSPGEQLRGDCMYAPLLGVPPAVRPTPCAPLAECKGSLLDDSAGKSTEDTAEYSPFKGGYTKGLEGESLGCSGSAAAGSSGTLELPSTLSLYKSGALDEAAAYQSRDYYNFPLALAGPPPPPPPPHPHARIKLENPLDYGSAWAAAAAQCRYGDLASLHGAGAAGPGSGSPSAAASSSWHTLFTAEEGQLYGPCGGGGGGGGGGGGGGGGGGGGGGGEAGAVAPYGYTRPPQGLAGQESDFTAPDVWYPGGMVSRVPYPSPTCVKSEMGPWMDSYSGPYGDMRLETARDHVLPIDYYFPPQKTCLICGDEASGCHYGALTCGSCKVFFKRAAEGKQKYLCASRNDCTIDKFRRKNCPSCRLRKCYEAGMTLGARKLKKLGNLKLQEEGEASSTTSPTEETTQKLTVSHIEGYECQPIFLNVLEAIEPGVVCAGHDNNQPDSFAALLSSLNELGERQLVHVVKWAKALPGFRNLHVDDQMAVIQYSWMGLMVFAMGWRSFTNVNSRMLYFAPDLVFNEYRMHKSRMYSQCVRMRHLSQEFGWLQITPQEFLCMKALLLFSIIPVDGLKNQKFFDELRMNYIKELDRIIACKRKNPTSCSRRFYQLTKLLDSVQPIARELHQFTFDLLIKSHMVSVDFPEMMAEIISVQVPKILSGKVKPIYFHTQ

[5] = target: T1, Progesterone receptor; assay: Agonist activity at progesterone receptor in human T47D cell after 24 hrs by alkaline phosphatase assay; assay type: functional, cell-based
Method in brief: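 T47D cells seeded and left to attach overnight, then treated with compound and incubated overnight. Next day pNPP-SPAP substrate added, 2 h in the dark, absorbance read at 405 nm. Potency as pEC50, efficacy as % of P4 response; means of ≥2 determinations.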

[6] = target: T3, Androgen receptor; assay: Agonist activity at androgen receptor expressed in CV-1 cells by MMTV luciferase reporter assay; assay type: functional, cell-based
[7] = tested on: Mus musculus; assay: Blood clearance in mouse at 0.5 mg/kg, iv and 1 mg/kg, po; assay type: ADME, organism-based; details: in vivo
Method in brief: (§1)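 In vivo mouse pharmacokinetics with dosing at 0.5 mg/kg intravenously and 1.0 mg/kg orally. Blood clearance, half-life, steady-state volume of distribution and oral bioavailability were derived from these studies.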

[8] = target: Cytochrome P450 2D6 (Homo sapiens, UniProt P10635); assay: Inhibition of CYP2D6; assay type: ADME
Cytochrome P450 2D6, sequence (P10635 whole entry): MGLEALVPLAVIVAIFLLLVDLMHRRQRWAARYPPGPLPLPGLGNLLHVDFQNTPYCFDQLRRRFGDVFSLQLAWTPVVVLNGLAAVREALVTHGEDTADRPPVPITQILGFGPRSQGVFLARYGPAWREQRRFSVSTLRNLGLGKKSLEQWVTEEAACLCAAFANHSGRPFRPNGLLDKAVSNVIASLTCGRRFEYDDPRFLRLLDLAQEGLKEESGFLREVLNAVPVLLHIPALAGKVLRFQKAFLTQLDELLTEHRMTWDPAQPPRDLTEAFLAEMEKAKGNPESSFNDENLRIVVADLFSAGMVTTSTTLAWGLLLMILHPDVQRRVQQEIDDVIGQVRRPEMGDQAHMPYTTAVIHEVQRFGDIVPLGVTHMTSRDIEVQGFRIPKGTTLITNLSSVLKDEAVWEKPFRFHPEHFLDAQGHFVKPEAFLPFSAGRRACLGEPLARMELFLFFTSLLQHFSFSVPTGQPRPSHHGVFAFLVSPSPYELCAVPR

[9] = Oral bioavailability in mouse at 1 mg/kg; assay type: ADME, organism-based; details: in vivo; method in brief: as §1
[10] = tested on: Liver microsomes; assay: Intrinsic clearance in human liver microsomes; assay type: ADME, Microsome
Method in brief: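 Metabolic stability in human liver microsomes; intrinsic clearance expressed as mL/min[…].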

[11] = target: Voltage-gated inwardly rectifying potassium channel KCNH2 (Homo sapiens, UniProt Q12809); assay: Binding affinity to human ERG channel
Voltage-gated inwardly rectifying potassium channel KCNH2, sequence (Q12809 whole entry): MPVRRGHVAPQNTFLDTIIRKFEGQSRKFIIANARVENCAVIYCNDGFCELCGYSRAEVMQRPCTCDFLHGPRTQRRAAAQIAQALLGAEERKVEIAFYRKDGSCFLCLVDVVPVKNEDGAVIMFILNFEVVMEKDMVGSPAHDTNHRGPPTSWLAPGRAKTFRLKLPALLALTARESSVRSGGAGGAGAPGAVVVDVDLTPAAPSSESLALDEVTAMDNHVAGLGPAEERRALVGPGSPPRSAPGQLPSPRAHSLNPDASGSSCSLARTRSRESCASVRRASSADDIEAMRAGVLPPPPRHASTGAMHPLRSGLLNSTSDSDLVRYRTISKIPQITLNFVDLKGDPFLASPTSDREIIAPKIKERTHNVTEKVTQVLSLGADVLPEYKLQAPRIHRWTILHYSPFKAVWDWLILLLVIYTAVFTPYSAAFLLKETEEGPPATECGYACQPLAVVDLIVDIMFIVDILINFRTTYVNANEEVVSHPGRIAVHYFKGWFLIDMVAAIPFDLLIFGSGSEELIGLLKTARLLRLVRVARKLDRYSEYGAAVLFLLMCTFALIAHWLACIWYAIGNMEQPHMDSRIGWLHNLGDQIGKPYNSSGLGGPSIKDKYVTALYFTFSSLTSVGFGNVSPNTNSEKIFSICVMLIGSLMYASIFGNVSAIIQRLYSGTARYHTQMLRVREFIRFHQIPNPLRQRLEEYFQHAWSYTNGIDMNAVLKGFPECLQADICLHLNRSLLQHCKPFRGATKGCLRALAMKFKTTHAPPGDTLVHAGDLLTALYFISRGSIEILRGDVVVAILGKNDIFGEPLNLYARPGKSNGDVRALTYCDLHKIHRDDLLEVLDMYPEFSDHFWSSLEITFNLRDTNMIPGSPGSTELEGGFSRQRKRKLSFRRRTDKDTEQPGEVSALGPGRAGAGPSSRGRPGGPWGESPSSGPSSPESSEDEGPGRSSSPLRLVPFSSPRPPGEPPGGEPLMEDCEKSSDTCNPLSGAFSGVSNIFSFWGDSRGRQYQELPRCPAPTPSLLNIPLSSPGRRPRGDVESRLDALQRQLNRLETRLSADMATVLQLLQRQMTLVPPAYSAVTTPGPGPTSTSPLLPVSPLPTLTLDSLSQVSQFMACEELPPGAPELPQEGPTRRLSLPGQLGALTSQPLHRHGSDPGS

[12] = target: Cytochrome P450 2C9 (Homo sapiens, UniProt P11712); assay: Inhibition of CYP2C9; assay type: ADME
Cytochrome P450 2C9, sequence (P11712 whole entry): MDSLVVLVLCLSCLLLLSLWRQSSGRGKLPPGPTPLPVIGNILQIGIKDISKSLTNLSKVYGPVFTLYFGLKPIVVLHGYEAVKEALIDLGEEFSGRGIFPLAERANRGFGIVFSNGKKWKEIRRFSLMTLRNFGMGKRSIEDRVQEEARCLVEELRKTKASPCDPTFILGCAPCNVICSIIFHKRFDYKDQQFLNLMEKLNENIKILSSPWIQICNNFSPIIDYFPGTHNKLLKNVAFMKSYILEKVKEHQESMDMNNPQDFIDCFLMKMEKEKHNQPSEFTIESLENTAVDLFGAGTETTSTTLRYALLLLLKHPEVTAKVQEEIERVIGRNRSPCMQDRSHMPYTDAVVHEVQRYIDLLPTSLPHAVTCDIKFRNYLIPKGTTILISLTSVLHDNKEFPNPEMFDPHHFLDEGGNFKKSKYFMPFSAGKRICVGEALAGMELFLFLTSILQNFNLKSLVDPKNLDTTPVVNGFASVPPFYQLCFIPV

[13] = Volume of distribution at steady state in mouse at 0.5 mg/kg, iv and 1 mg/kg, po; assay type: ADME, organism-based; details: in vivo, read-out: Vdss; method in brief: as §1
[14] = Half life in mouse at 0.5 mg/kg, iv and 1 mg/kg, po; assay type: ADME, organism-based; details: in vivo; method in brief: as §1
[15] = target: Cytochrome P450 3A4 (Homo sapiens, UniProt P08684); assay: Inhibition of CYP3A4; assay type: ADME
Cytochrome P450 3A4, sequence (P08684 whole entry): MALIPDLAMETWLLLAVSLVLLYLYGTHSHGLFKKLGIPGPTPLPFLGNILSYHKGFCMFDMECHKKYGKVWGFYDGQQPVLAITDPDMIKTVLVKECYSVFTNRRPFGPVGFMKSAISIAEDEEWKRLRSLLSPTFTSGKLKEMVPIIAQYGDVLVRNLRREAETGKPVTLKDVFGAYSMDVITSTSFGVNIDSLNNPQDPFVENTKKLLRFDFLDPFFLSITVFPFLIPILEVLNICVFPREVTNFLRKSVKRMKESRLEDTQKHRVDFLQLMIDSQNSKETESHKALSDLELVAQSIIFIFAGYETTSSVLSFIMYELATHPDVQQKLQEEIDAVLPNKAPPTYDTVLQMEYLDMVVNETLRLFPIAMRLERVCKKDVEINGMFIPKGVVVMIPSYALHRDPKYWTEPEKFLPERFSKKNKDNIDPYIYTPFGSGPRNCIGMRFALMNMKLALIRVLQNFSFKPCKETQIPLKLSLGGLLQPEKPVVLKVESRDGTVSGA

[16] = target: Cytochrome P450 2C19 (Homo sapiens, UniProt P33261); assay: Inhibition of CYP2C19; assay type: ADME
Cytochrome P450 2C19, sequence (P33261 whole entry): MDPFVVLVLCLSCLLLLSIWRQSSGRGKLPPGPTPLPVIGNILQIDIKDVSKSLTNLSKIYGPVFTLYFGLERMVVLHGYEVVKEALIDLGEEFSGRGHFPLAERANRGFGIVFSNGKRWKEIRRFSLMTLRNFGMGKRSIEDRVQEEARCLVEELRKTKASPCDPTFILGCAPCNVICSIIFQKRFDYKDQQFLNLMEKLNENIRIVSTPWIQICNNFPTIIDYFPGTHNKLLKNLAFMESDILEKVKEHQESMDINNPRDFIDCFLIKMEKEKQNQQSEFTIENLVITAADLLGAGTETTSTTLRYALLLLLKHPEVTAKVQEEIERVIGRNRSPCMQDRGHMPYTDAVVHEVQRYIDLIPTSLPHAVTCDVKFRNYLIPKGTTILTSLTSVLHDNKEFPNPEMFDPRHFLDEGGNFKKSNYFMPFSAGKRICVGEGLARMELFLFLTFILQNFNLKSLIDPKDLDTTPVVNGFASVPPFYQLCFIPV

[17] = target: T4, Cytochrome P450 1A2 (Homo sapiens, UniProt P05177); assay: Inhibition of CYP1A2; assay type: ADME
T4 sequence (P05177 whole entry): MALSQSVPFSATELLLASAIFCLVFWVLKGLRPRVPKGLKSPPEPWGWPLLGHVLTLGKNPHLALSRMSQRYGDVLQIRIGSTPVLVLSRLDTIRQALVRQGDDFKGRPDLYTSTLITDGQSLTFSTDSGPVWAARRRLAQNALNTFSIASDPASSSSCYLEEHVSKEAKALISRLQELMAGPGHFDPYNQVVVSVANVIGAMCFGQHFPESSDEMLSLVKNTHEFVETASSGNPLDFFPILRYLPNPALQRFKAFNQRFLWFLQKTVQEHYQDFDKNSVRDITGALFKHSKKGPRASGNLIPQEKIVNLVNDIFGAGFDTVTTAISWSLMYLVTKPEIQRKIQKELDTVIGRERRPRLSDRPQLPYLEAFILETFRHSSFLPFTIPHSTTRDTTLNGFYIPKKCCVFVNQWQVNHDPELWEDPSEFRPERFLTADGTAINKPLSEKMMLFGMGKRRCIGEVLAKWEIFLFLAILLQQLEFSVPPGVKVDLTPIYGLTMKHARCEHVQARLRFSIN

Row | Structure (SMILES) | IC50 [1] [nM] | EC50 [2] [µM] | Activity [3] [%] | pEC50 [5] | pIC50 [4] | further results
1 | Cc1c(C#N)c(N)nc2c3c(sc12)NC(=O)CC3c1ccccc1Cl (stereo not given) | 200 | 0.631 | 80 | 7.1 | < 5 | clearance [7]: 24 mL/min/kg; IC50 [8]: > 10 µM; bioavailability [9]: 36%; CL [10]: 0.019 mL/min/mg; Activity [11]: Not Active; IC50 [12]: 1260 nM; Vd [13]: 2.5 L/kg; half-life [14]: 66 min; IC50 [15]: > 10 µM; IC50 [16]: > 10 µM; IC50 [17]: > 10 µM
2 | Cc1c(C#N)c(O)nc2c3c(sc12)NC(=O)CC3c1ccccc1Cl (stereo not given) | > 10000 | > 10 |  |  | > 5 | 
3 | Cc1c(C#N)c(N)nc2c3c(sc12)NC(=O)CC3c1cccc(Cl)c1Cl (stereo not given) | 794 | > 10 |  |  | > 5 | 
4 | Cc1c(C#N)c(N)nc2c3c(sc12)NC(=O)CC3c1ccccc1F (stereo not given) | 631 | 3.98 | 47 | 6.4 |  | 
5 | Cc1c(C#N)c(N)nc2c3c(sc12)NC(=O)C[C@@H]3c1ccccc1Cl | 158 | 0.2 | 83 | 7.4 | > 5 | 
6 | COc1cccc(C2CC(=O)Nc3sc4c(C)c(C#N)c(N)nc4c32)c1 (stereo not given) | > 10000 | > 10 |  |  |  | 
7 | Cc1c(C#N)c(N)nc2c3c(sc12)NC(=O)CC3c1ccc(Cl)cc1Cl (stereo not given) | 794 | > 10 |  |  | > 5 | 

Further lines, with some results ahead:

Row | IC50 [1] [nM] | EC50 [2] [µM] | Activity [3] [%] | pEC50 [5] | pIC50 [4] | Structure (SMILES) | further results
8 | > 10000 | > 10 |  |  |  | COc1ccccc1C1CC(=O)Nc2sc3c(C)c(C#N)c(N)nc3c21 (stereo not given) | 
9 | 50.1 | 0.000794 | 116 | 8.6 |  | Cc1c(C#N)c(Cl)nc2c3c(sc12)NC(=O)CC3c1ccccc1Cl (stereo not given) | IC50 [4]: 2000 nM; EC50 [6]: > 10 µM
10 |  | > 10 |  |  | > 5 | Cc1c(C#N)c(N)nc2c3c(sc12)NC(=O)CC3c1ccccc1 (stereo not given) | 
11 | 6310 | > 10 |  |  | > 5 | Cc1c(C#N)c(N)nc2c3c(sc12)NC(=O)C[C@H]3c1ccccc1Cl | 
12 | 1000 | > 10 |  |  | > 5 | Cc1c(C#N)c(N)nc2c3c(sc12)NC(=O)CC3c1cc(Cl)ccc1Cl (stereo not given) | 
13 | 1260 | > 10 |  |  | > 5 | Cc1ccccc1C1CC(=O)Nc2sc3c(C)c(C#N)c(N)nc3c21 (stereo not given) | 
14 | 1260 | 3.98 | 13 | 6.1 | > 5 | Cc1c(C#N)c(N)nc2c3c(sc12)NC(=O)CC3c1c(F)cccc1Cl (stereo not given) | 
